Laboratory results from PMC2785155 (The Journal of Biological Chemistry, 2009).

Columns and labels:
SufBC [1] = molecular target: T1, SufBC (Thermotoga maritima, UniProt Q9X188); assay: stopped-flow ADP dissociation trapped by MDCC-ParM; format: binding; settings: 50 mM Tris-HCl pH 7.5, 100 mM KCl, 5 mM MgCl2, 2 mM dithiothreitol, 20 °C
T1 sequence (Q9X188 1-246): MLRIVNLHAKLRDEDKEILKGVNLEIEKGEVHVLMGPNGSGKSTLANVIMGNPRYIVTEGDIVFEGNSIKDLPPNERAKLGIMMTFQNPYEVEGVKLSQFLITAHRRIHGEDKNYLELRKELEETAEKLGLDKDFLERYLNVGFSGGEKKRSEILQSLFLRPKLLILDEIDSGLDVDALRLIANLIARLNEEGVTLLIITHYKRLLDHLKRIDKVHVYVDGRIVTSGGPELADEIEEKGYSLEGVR
T1 sequence (Q9X189 1-464 partner): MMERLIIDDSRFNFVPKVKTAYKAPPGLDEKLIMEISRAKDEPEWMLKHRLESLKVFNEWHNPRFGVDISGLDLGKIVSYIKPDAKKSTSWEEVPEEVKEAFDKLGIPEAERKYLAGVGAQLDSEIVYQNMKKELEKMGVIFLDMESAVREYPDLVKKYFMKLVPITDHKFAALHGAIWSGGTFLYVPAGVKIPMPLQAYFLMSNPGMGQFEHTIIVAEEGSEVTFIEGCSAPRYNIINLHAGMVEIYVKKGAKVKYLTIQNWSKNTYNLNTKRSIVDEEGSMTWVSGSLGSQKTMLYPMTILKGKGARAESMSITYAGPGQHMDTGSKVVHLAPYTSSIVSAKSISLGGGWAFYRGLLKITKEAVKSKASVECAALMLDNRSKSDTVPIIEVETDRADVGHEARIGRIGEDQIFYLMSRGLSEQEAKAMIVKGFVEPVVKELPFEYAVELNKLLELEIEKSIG
Procedure, shortened: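 SufBC (13 μM) was preincubated with 4 μM ADP in one stopped-flow syringe. It was rapidly mixed with 80 or 160 μM MDCC-ParM ADP sensor, which traps ADP released from SufBC. ADP dissociation was read from the change in MDCC fluorescence over time.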

SufBC [2] = molecular target: T1, SufBC; settings: 50 mM Tris-HCl pH 7.5, 100 mM KCl, 5 mM MgCl2, 2 mM dithiothreitol, 20 °C

| Compound | rate constant (ADP dissociation) (SufBC [1]) | single-turnover stopped-flow, MDCC-PBP and MDCC-ParM sensors (SufBC [2]) |
| --- | --- | --- |
| Nc1ncnc2c1ncn2[C@@H]1O[C@H](COP(=O)(O)OP(=O)(O)O)[C@@H](O)[C@H]1O [ADP] | 0.046 s⁻¹ | – |
| Nc1ncnc2c1ncn2[C@@H]1O[C@H](COP(=O)(O)OP(=O)(O)OP(=O)(O)O)[C@@H](O)[C@H]1O [ATP] | – | study ADP and Pi release during a single turnover of ATP hydrolysis by SufBC |
